From PubChem
Sampled rows, rich in hits. Any-hit rate of the full collection: about 3%.
TRPC4 potent = positive allosteric modulators of TRPC4, primary screen, cell-based, mouse TRPC4beta, HEK293 mu-opioid, Fluo-4 calcium. 310,000 compounds, 0.42% hits. B-score at 10 µM. DAMGO EC20, Fluo-4 Ca2+ flux; hits give high values. Short transient receptor potential channel 4 (Mus musculus), Q9QUQ5;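 active means B-score of calcium response area above 5 SD of library B-scores, with initial fluorescence ratio within 5 SD of library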;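 further: B-score of integrated fluorescence ratio over time as area under calcium response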
Target sequence (Q9QUQ5 whole entry, looked up): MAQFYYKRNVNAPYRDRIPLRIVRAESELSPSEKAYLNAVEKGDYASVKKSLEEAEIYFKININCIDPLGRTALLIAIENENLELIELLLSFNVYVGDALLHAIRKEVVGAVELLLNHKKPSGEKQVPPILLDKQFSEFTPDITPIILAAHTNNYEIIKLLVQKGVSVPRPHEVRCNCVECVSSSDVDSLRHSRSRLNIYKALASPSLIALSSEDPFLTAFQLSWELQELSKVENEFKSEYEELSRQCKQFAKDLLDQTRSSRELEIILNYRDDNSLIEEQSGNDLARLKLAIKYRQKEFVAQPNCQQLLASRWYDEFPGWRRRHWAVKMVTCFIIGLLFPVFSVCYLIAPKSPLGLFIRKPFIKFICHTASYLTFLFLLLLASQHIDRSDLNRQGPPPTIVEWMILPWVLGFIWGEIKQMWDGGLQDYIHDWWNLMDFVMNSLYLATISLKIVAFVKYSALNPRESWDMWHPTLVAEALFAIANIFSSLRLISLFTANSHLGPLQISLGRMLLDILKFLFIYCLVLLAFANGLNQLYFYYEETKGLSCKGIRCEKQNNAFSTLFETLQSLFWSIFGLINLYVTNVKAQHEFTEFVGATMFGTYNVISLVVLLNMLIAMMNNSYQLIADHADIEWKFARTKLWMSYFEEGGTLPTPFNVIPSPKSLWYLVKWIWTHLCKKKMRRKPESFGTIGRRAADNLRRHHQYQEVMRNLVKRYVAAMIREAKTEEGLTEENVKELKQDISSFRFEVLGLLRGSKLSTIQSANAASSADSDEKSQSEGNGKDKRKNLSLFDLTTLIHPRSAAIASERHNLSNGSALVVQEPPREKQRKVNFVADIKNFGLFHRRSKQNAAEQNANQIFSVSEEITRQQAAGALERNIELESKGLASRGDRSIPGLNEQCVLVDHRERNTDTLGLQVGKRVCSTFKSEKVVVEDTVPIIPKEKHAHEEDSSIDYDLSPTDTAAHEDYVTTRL
TRPC6 inhibitor = mouse TRPC6 channel inhibitors, primary screen, cell-based, HEK293, membrane potential dye | ACh-evoked depolarization; hits give low values | 310,000 compounds, 1.1% hits | B-score at 10 µM;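 active means B-score under library mean minus 3 SD, initial fluorescence not abnormally high, positive integrated signal ratio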;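 further: B-score derived from integrated fluorescence ratio over the kinetic read; more negative B-score means stronger inhibition of depolarization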
TRPC4 block = inhibitors of mouse TRPC4 channel, primary screen, Fluo4 calcium, HEK293 TRPC4beta/mu-opioid cells. DAMGO-evoked Fluo4 calcium flux; hits give low values. B-score at 10 µM. AID 2247, 2010. 300,000 compounds, 0.39% hits. Short transient receptor potential channel 4 (Mus musculus), Q9QUQ5;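 active means B-score over 3 SD under the library average, no early fluorescence shift, positive overall ratio signal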
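Assay system: TRPC4beta/mu-opioid receptor HEK293 cell line; compound dosing: single concentration per test compound; detection: Fluo4 Ca2+ flux fluorescence; evaluation: per-well B score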
TRPC4 agonist = activators of mouse TRPC4 channel, primary screen, Fluo4 calcium, HEK293 TRPC4beta/mu-opioid cells | Short transient receptor potential channel 4 (Mus musculus), Q9QUQ5 | Fluo4 calcium fluorescence; hits give high values | B-score at 10 µM | 310,000 compounds, 0.49% hits | AID 2237, 2010;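 active means B-score above 5 SD of library B-scores, and initial fluorescence ratio not above library mean plus 5 SD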;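 further: positive B-score marks a calcium rise read as TRPC4 activation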
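Material: HEK293 stable line with TRPC4beta plus mu-opioid receptor; technique: Fluo4 calcium-sensitive dye fluorescence, kinetic, 1 Hz baseline; timing: Fluo4 dye loading 45 min at room temperature, 110 s recording; controls: assay buffer as low control, maximal DAMGO as high control; read-out: integrated baseline-normalised fluorescence ratio, converted to per-well B score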
Kir21 inh = inhibitors of mouse Kir2.1 inward-rectifier potassium channel. B-score at 10 µM. 310,000 compounds, 0.85% hits. HEK293-Kir2.1, FluxOR thallium flux fluorescence; hits give low values. Inward rectifier potassium channel 2 (Mus musculus), P35561;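 active means fluorescence ratio B-score at or below minus 3 SD of library scores, with starting-brightness B-score within 2 SD, cut at about -4.2 in these data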;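 further: channel flux triggered by added potassium and thallium sulfate stimulus; B-score of peak minus minimum fluorescence over baseline after thallium stimulus; more negative B-score means stronger Kir2.1 block with less thallium influx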
TRPC6 act = mouse TRPC6 channel activators, primary screen, cell-based, HEK293, membrane potential dye. HEK293-TRPC6 membrane potential dye fluorescence; hits give high values. B-score at 10 µM. 310,000 compounds, 0.13% hits. AID 2550, 2010;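 active means B-score of the integrated fluorescence ratio above library mean plus 3 SD, and starting fluorescence ratio within library mean plus 5 SD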;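 further: higher score means more depolarization so channel activation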
TRPC4 spec 2 = second selectivity test of TRPC6 inhibitors: effect on mouse TRPC4; 920 compounds, 42% hits; inhibition, % at 10 µM; shares compounds with TRPC6 inhibitor; HEK293 TRPC4/MOR, membrane potential dye fluorescence; channel activated by saturating DAMGO dose;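 active means compounds whose fluorescence signal differed from control wells by over 3 SD, either direction, in both duplicate plates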
TRPC4 spec = mouse TRPC4 modulation by TRPC6 hits, confirmation, selectivity assay for TRPC6 inhibitor project, cell-based, HEK293 TRPC4/mu-opioid, membrane potential dye | activity change, negative = inhibition, % at 10 µM | shares compounds with TRPC6 inhibitor | 920 compounds, 61% hits | membrane potential fluorescence | AID 2777, 2010;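 active means rise or fall in signal beyond 3 SD of buffer-only wells in both replicate plates, either sign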;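 further: integrated kinetic ratio of fluorescence range over baseline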
HEK293 MPD ctr 2-1 = nonspecific membrane potential effects, parental HEK293, confirmation, counter-screen for TRPC6 inhibitor project, cell-based, second counter screen. signal change vs control, % at 10 µM. 920 compounds, 31% hits. parental HEK293 membrane potential dye fluorescence; maximal acetylcholine challenge after compound addition. AID 2779, 2010. shares compounds with TRPC6 inhibitor;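 active means membrane potential signal moving either way by over 3 SD of the maximum-effect control, in both duplicate plates, meaning non-specific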
HEK293 MPD ctr-1 = membrane potential modulation in parental HEK293, confirmation, counter-screen for TRPC6 inhibitor project, cell-based; shares compounds with TRPC6 inhibitor; parental HEK293 membrane potential dye fluorescence; membrane potential signal change, % at 10 µM; 920 compounds, 60% hits; AID 2780, 2010;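 active means membrane potential signal shifting up or down by more than 3 SD of buffer-only wells, on both duplicate plates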
HEK293 MPD ctr-2 = parental HEK293 membrane potential modulation, confirmation, counter-screen for TRPC6 modulator project, cell-based; shares compounds with TRPC6 inhibitor; membrane potential dye fluorescence; membrane potential signal change, % at 10 µM; 2,400 compounds, 51% hits;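 active means membrane potential signal moves up or down beyond 5 SD from buffer-only wells, on both duplicate plates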
HEK293 MPD ctr 2-2 = second counter-screen for TRPC6 modulators: effect in parental HEK293 cells; 2,400 compounds, 14% hits; shares compounds with TRPC6 inhibitor; inhibition, % at 10 µM; membrane potential dye fluorescence; after compound, maximal acetylcholine stimulation;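 active means membrane potential signal drops by more than 5 SD from the mean control signal, in both duplicate plates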;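 further: plate controls were acetylcholine ECmax control wells for no effect and buffer only wells for full effect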
TRPC4/MOR mod = TRPC4 modulation by TRPC6 hit compounds, confirmation, selectivity assay for TRPC6 modulator project, cell-based, HEK293 TRPC4/mu-opioid, membrane potential dye, mouse. AID 488927, 2010. membrane potential fluorescence. shares compounds with TRPC6 inhibitor. percent change from control (negative = decrease, positive = increase), % at 10 µM. 2,400 compounds, 69% hits;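 active means membrane potential signal moved up or down beyond 5 SD of buffer control wells, in both duplicate plates, actives on both sides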;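 further: plate controls were assay buffer wells for no effect and DAMGO maximal-effect wells for full effect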
TRPC4/MOR inh 2 = mouse TRPC4 off-target activity of TRPC6 modulators, second screen; shares compounds with TRPC6 inhibitor; HEK293 TRPC4/mu-opioid, membrane potential dye fluorescence; stimulated with maximal-effect DAMGO; inhibition, % at 10 µM; 2,400 compounds, 55% hits;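 active means drop in membrane potential signal beyond 5 SD of the control wells in both duplicate plates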;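 further: TRPC4 counter screen for TRPC6 hits run under conditions tuned for TRPC6 not TRPC4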
TRPC6 inh conf = mouse TRPC6 channel inhibitors, confirmation, HEK293 cells, membrane potential dye, duplicate; inhibition, % at 10 µM; 3,300 compounds, 43% hits; ACh-evoked depolarization; shares compounds with TRPC6 inhibitor;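 active means fluorescence ratio falls more than 5 SD below the full-stimulation control mean, in both duplicate runs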;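 further: integrated fluorescence ratio of peak minus minimum over baseline after agonist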
TRPC6 act confirm = mouse TRPC6 channel activators, confirmation, HEK293 cells, membrane potential dye, duplicate; shares compounds with TRPC6 inhibitor; HEK293-TRPC6 membrane potential dye fluorescence, FDSS; activation, % at 10 µM; 2,800 compounds, 11% hits; AID 488961, 2010;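 active means ratio signal rise beyond 5 SD above unstimulated control wells' mean, seen in both duplicate runs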;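 further: plate controls were buffer EC0 wells for no effect and acetylcholine ECmax response for full effect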
* marks the source's active call; other numbers are inactive results; i = inactive; . = not tested or not shown.

SMILES	TRPC4 potent	TRPC6 inhibitor	TRPC4 block	TRPC4 agonist	Kir21 inh	TRPC6 act	TRPC4 spec 2	TRPC4 spec	HEK293 MPD ctr 2-1	HEK293 MPD ctr-1	TRPC6 inh conf	TRPC6 act confirm	others
COc1cccc(C(=O)NCCS(=O)(=O)N2CCC(C)CC2)c1	i	i	i	i	-0.37	i	.	.	.	.	.	.
c1ccc2nc3c(nc2c1)c1ccccc1n3CCN1CCOCC1	i	-5.1*	i	i	-1.5	i	.	.	.	.	i	i	HEK293 MPD ctr-2=i;HEK293 MPD ctr 2-2=i;TRPC4/MOR mod=-8.5%*;TRPC4/MOR inh 2=34%*
Cn1c(=O)c2c(nc(SCCN3CCOCC3)n2Cc2ccccc2Cl)n(C)c1=O	i	i	i	i	-0.27	i	.	.	.	.	.	.
COc1ccc(-c2cc(C(=O)N3CCN(c4ccccc4F)CC3)c3ccccc3n2)c(OC)c1	i	i	i	i	1.4	i	.	.	.	.	.	.
COc1cc(/C=N/NC(=O)C2COc3ccccc3O2)ccc1O (stereo not drawn)	i	i	i	i	0.15	i	.	.	.	.	.	.
Oc1ccc(Nc2nc(NCC3CCCO3)c3ccccc3n2)cc1 (stereo not drawn)	i	-6.5*	i	i	-7.8*	i	.	.	.	.	38%*	i	HEK293 MPD ctr-2=i;HEK293 MPD ctr 2-2=i;TRPC4/MOR mod=-12%*;TRPC4/MOR inh 2=56%*
Fc1ccc(Cn2nnc3ccccc32)cc1	i	-7.9*	i	i	0.19	i	i	i	i	-0.6%*	i	i
